Reference: ChEMBL document CHEMBL1122933, “Drug glycosides: potential prodrugs for colon-specific drug delivery” (J Med Chem, 1985)

Legend:
[1] = Km(app) value was determined in homogenates of pooled cecal contents in rats; type: ADME; settings: rat, read-out: Km app
Procedure, shortened: (§1)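 Cecal contents from four rats pooled, weighed wet, diluted in 0.01 M phosphate pH 7.0 and homogenized. Reactions were run in duplicate at 37 °C for 15 min across substrate ranges spanning apparent KM. For p-nitrophenyl glycosides: 56-1000 substrate, NaOH stop, A403. For steroid glycosides: 0.5-48 substrate, MeOH quench, HPLC. KM(app) and Vmax (per g wet weight) came from Eadie-Hofstee plots.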

[2] = organism: Rattus norvegicus; experiment: Vmax value was determined in homogenates of pooled cecal contents in rats; type: ADME; procedure, shortened: as §1
[3] = organism: Rattus norvegicus; experiment: Specific activity of the DSI segment in rat intestine; type: functional
Procedure, shortened: (§2)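 Contents of each rat GI segment (stomach, proximal small intestine, distal small intestine, cecum) were pooled from four animals, weighed wet, diluted in cold 0.01 M phosphate buffer pH 7.0, and homogenized. Homogenate was incubated with 1.0 mM glycoside at 37 °C with shaking for up to 30 min. Aliquots were MeOH-quenched, centrifuged and analysed by HPLC for released aglycon.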

[4] = organism: Rattus norvegicus; experiment: Specific activity of the cecum segment in rat intestine; type: functional; procedure, shortened: as §2
[5] = organism: Rattus norvegicus; experiment: Total activity of the entire contents of DSI segment in rat intestine; type: functional; procedure, shortened: as §2
[6] = organism: Rattus norvegicus; experiment: Total activity of the entire contents of PSI segment in rat intestine; type: functional; procedure, shortened: as §2
[7] = organism: Rattus norvegicus; experiment: Total activity of the entire contents of cecum segment in rat intestine; type: functional; procedure, shortened: as §2
[8] = organism: Rattus norvegicus; experiment: Total activity of the entire contents of stomach segment in rat intestine; type: functional; procedure, shortened: as §2
[9] = organism: Rattus norvegicus; experiment: Specific activity of the stomach segment in rat intestine; type: functional; procedure, shortened: as §2
[10] = Partition coefficient (logP); type: physicochemical; settings: octanol/water
[11] = organism: Rattus norvegicus; experiment: Specific activity of the PSI segment in rat intestine; type: functional; parameters: unit not given here; procedure, shortened: as §2

| SMILES | Km [1] [µM] | Vmax [2] [µM/min/g] | Specific activity [3] [nM/min] | Specific activity [4] [nM/min] | Total activity [5] [µM/min] | Total activity [6] [µM/min] | Total activity [7] [µM/min] | Total activity [8] [µM/min] | Specific activity [9] [nM/min] | logP [10] | Specific activity [11] |
| --- | --- | --- | --- | --- | --- | --- | --- | --- | --- | --- | --- |
| CC1CC2C3CCC4=CC(=O)C=CC4(C)[C@@]3(F)C(O)CC2(C)[C@@]1(O)C(=O)CO[C@@H]1O[C@@H](CO)[C@@H](O)[C@H](O)[C@H]1O (some centres not stated) | 13.3 | 3.9 | 29.3 | 322 | 0.41 | 0.004 | 6.5 | 0.004 | 2 | – | – |
| C[C@]12CCC(=O)C=C1CC[C@@H]1[C@@H]2[C@@H](O)C[C@@]2(C)[C@H]1CC[C@]2(O)C(=O)CO [HYDROCORTISONE] | – | – | – | – | – | – | – | – | – | 1.54 | – |
| C[C@]12C=CC(=O)C=C1CC[C@@H]1[C@@H]2[C@@H](O)C[C@@]2(C)[C@H]1CC[C@]2(O)C(=O)CO[C@@H]1O[C@H](CO)[C@@H](O[C@@H]2O[C@H](CO)[C@@H](O)[C@H](O)[C@H]2O)[C@H](O)[C@H]1O | – | – | 32.5 | 109 | 0.64 | 0.11 | 2.2 | 0.01 | 7.5 | -0.56 | 26 |
| O=[N+]([O-])c1ccc(O[C@@H]2O[C@H](CO)[C@@H](O)[C@H](O)[C@H]2O)cc1 | 360 | 697 | 86.6 | 454 | 0.65 | 0.15 | 9.1 | 0.08 | 72.2 | – | – |
| CC12CCC(=O)C=C1CCC1C2C(O)CC2(C)C1CC[C@]2(O)C(=O)CO[C@@H]1O[C@H](CO)[C@@H](O)[C@H](O)[C@H]1O (some centres not stated) | 5.7 | 2.6 | 39.2 | 30.5 | 0.7 | 0.1 | 0.76 | 0.09 | 5.5 | 0.44 | 15.9 |
| CC12CCC(=O)C=C1CCC1C3CC[C@](O)(C(=O)CO)C3(C)CC(O)[C@@]12F (some centres not stated) | – | – | – | – | – | – | – | – | – | 1.73 | – |
| C[C@]12C=CC(=O)C=C1CC[C@@H]1[C@@H]2C(O)C[C@@]2(C)[C@H]1CC[C@]2(O)C(=O)CO[C@@H]1O[C@@H](CO)[C@@H](O)[C@H](O)[C@H]1O (some centres not stated) | 20 | 10.3 | 122 | 665 | 1.72 | 0.23 | 13 | 0.19 | 12.1 | 0.11 | 49.3 |
| C[C@@H]1C[C@H]2[C@@H]3CCC4=CC(=O)C=C[C@]4(C)[C@@]3(F)[C@@H](O)C[C@]2(C)[C@@]1(O)C(=O)CO [DEXAMETHASONE] | – | – | – | – | – | – | – | – | – | 1.72 | – |
| O=[N+]([O-])c1ccc(O[C@@H]2O[C@H](CO)[C@H](O)[C@H](O)[C@H]2O)cc1 | 166 | 1233 | 425 | 1620 | 3.6 | 0.2 | 30.8 | 0.7 | 57.8 | – | – |
| CC12CCC(=O)C=C1CCC1C3CC[C@](O)(C(=O)CO[C@H]4O[C@H](CO)[C@@H](O)[C@H](O)[C@H]4O)C3(C)CC(O)[C@@]12F (some centres not stated) | 2.5 | 2.2 | 56.7 | 642 | 0.8 | 0.01 | 12.9 | 0.01 | 7 | 0.25 | 12.5 |
| CC12CCC(=O)C=C1CCC1C3CC[C@](O)(C(=O)CO[C@H]4O[C@@H](CO)[C@@H](O)[C@H](O)[C@H]4O)C3(C)CC(O)[C@@]12F (some centres not stated) | 4.4 | 2.4 | 33 | 49 | 0.43 | 0.08 | 1.4 | 0.14 | 7.7 | 0.84 | 12.3 |
| C[C@]12C=CC(=O)C=C1CC[C@@H]1[C@@H]2[C@@H](O)C[C@@]2(C)[C@H]1CC[C@]2(O)C(=O)CO [PREDNISOLONE] | – | – | – | – | – | – | – | – | – | 1.55 | – |
| O=[N+]([O-])c1ccc(O[C@@H]2O[C@H](CO)[C@@H](O[C@@H]3O[C@H](CO)[C@@H](O)[C@H](O)[C@H]3O)[C@H](O)[C@H]2O)cc1 | – | – | 26 | 96.5 | 0.25 | 0.05 | 2.6 | 0.35 | 34.2 | – | – |
| CC1CC2C3CCC4=CC(=O)C=CC4(C)[C@@]3(F)C(O)CC2(C)[C@@]1(O)C(=O)CO[C@@H]1O[C@H](CO)[C@@H](O)[C@H](O)[C@H]1O (some centres not stated) | 16.7 | 10.2 | 19.3 | 141 | 0.34 | 0.07 | 3.5 | 0.12 | 6.8 | – | – |
| C[C@]12C=CC(=O)C=C1CC[C@@H]1[C@@H]2C(O)C[C@@]2(C)[C@H]1CC[C@]2(O)C(=O)CO[C@@H]1O[C@H](CO)[C@@H](O)[C@H](O)[C@H]1O (some centres not stated) | 4.5 | 2.6 | 56.8 | 265 | 1 | 0.07 | 6.6 | 0.12 | 6.8 | 0.27 | 12.2 |
| CC12CCC(=O)C=C1CCC1C2C(O)CC2(C)C1CC[C@]2(O)C(=O)CO[C@@H]1O[C@@H](CO)[C@@H](O)[C@H](O)[C@H]1O (some centres not stated) | 33.3 | 20.6 | 110 | 592 | 1.6 | 0.02 | 11.9 | 0.02 | 12.5 | 0.15 | 42.5 |
